Experimental data published in ChEMBL document CHEMBL1687778, “Genetic determinants involved in the susceptibility of Pseudomonas aeruginosa to beta-lactam antibiotics” (2010).
Values after ≈ are worked out from the molar mass of the structure shown.

Columns and labels:
Format in all cases: functional
Pseudomonas aeruginosa [1] = assay: Antimicrobial activity against Pseudomonas aeruginosa PA14 PA3050 harboring pyrD mutant gene by Etest method
Outline: (§1)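 Overnight LB cultures (37°C) diluted in sterile 0.85% NaCl to about 1 × 10^7 CFU/ml. 100 µl spread on Mueller-Hinton agar, one Etest strip per plate, 18 h at 37°C. Ceftazidime, imipenem and meropenem tested. Wild-type PA14 plate included in each set. Each mutant verified in triplicate.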

Pseudomonas aeruginosa [2] = assay: Antimicrobial activity against Pseudomonas aeruginosa harboring algU mutant gene by Etest method
Outline: (§2)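 Etest MIC. Overnight LB cultures at 37°C were diluted in sterile 0.85% NaCl to about 1 × 10^7 CFU/ml. 100 µl was spread on Mueller-Hinton agar, one strip was placed per plate, and plates were incubated at 37°C for 18 h. Equal cell numbers were seeded per plate, and results were verified in triplicate. PA14 wild type was included in each set as a susceptibility control.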

Pseudomonas aeruginosa [3] = assay: Antimicrobial activity against Pseudomonas aeruginosa PA14 PA0958 harboring oprD mutant gene by Etest method; outline: as §1
Pseudomonas aeruginosa [4] = assay: Antimicrobial activity against Pseudomonas aeruginosa PA14 PA14_43090 harboring mutation in hypothetical protein by Etest method; outline: as §1
Pseudomonas aeruginosa [5] = assay: Antimicrobial activity against Pseudomonas aeruginosa PA14 PA0011 harboring mutation in putative 2-OH-lauroyltransferase by Etest method; outline: as §1
Pseudomonas aeruginosa [6] = assay: Antimicrobial activity against Pseudomonas aeruginosa PA14 PA14_23430 harboring mutation in putative heparinase by Etest method; outline: as §1
Pseudomonas aeruginosa [7] = assay: Antimicrobial activity against Pseudomonas aeruginosa PA14 PA3262 harboring fklB mutant gene by Etest method; outline: as §2
Pseudomonas aeruginosa [8] = assay: Antimicrobial activity against Pseudomonas aeruginosa PA14 PA3704 harboring wspE mutant gene by Etest method; outline: as §2
Pseudomonas aeruginosa [9] = assay: Antimicrobial activity against Pseudomonas aeruginosa PA14 PA0770 harboring rnc mutant gene by Etest method; outline: as §1
Pseudomonas aeruginosa [10] = assay: Antimicrobial activity against Pseudomonas aeruginosa PA14 PA2615 harboring ftsK mutant gene by Etest method; outline: as §1
Pseudomonas aeruginosa [11] = assay: Antimicrobial activity against Pseudomonas aeruginosa PA14 PA4745 harboring nusA mutant gene by Etest method; outline: as §2
Pseudomonas aeruginosa [12] = assay: Antimicrobial activity against Pseudomonas aeruginosa harboring pBBR1MCS-3 expressing algU mutant gene by Etest method
Outline: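 Etest MIC run in triplicate on a plasmid-carrying strain. The Mueller-Hinton agar contained tetracycline at 20 µg/ml for plasmid maintenance. The inoculum was about 1 × 10^7 CFU/ml in 0.85% NaCl, from an overnight LB culture grown at 37°C; 100 µl was spread per plate. One strip was placed per plate, with incubation at 37°C for 18 h.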

Pseudomonas aeruginosa [13] = assay: Antimicrobial activity against Pseudomonas aeruginosa PA14 PA3141 harboring wbpM mutant gene by Etest method; outline: as §1
Pseudomonas aeruginosa [14] = assay: Antimicrobial activity against Pseudomonas aeruginosa PA14 PA3589 harboring mutation in acetyl-coenzyme A (CoA) acetyltransferase (thiolase) by Etest method; outline: as §2
Pseudomonas aeruginosa [15] = assay: Antimicrobial activity against Pseudomonas aeruginosa PA14 PA14_59780 harboring rcsC mutant gene by Etest method; outline: as §1
Pseudomonas aeruginosa [16] = assay: Antimicrobial activity against Pseudomonas aeruginosa PA14 PA1195 harboring mutation in putative dimethylarginine dimethylaminohydrolase by Etest method; outline: as §1
Pseudomonas aeruginosa [17] = assay: Antimicrobial activity against Pseudomonas aeruginosa PA14 PA4393 harboring mutation in putative permease by Etest method; outline: as §2
Pseudomonas aeruginosa [18] = assay: Antimicrobial activity against Pseudomonas aeruginosa PA14 PA5001 harboring mutation in conserved hypothetical protein by Etest method; outline: as §2
Pseudomonas aeruginosa [19] = assay: Antimicrobial activity against Pseudomonas aeruginosa PA14 PA5038 harboring aroB mutant gene by Etest method; outline: as §2
Pseudomonas aeruginosa [20] = assay: Antimicrobial activity against Pseudomonas aeruginosa PA14 PA4550 harboring fimU mutant gene by Etest method; outline: as §2
Pseudomonas aeruginosa [21] = assay: Antimicrobial activity against Pseudomonas aeruginosa PA14 PA1348 harboring mutation in conserved hypothetical protein by Etest method; outline: as §1
Pseudomonas aeruginosa [22] = assay: Antimicrobial activity against Pseudomonas aeruginosa PA14 PA0402 harboring pyrB mutant gene by Etest method; outline: as §1
Pseudomonas aeruginosa [23] = assay: Antimicrobial activity against Pseudomonas aeruginosa PA14 PA3620 harboring mutS mutant gene by Etest method; outline: as §2
Pseudomonas aeruginosa [24] = assay: Antimicrobial activity against Pseudomonas aeruginosa PA14 PA2797 harboring mutation in putative anti-anti-sigma factor by Etest method; outline: as §1
Pseudomonas aeruginosa [25] = assay: Antimicrobial activity against Pseudomonas aeruginosa PA14 PA3433 harboring mutation in putative transcriptional regulator, LysR family by Etest method; outline: as §2
Pseudomonas aeruginosa [26] = assay: Antimicrobial activity against Pseudomonas aeruginosa PA14 PA3259 harboring mutation in conserved hypothetical protein by Etest method; outline: as §2
Pseudomonas aeruginosa [27] = assay: Antimicrobial activity against Pseudomonas aeruginosa PA14 PA14_06490 harboring mutation in hypothetical protein by Etest method; outline: as §1
Pseudomonas aeruginosa [28] = assay: Antimicrobial activity against Pseudomonas aeruginosa PA14 PA4748 harboring tpiA mutant gene by Etest method; outline: as §2
Pseudomonas aeruginosa [29] = assay: Antimicrobial activity against Pseudomonas aeruginosa PA14 PA3667 harboring mutation in putative cysteine sulfinate desulfinase by Etest method; outline: as §2
Pseudomonas aeruginosa [30] = assay: Antimicrobial activity against Pseudomonas aeruginosa PA14 PA3520 harboring mutation in putative periplasmic metal-binding protein by Etest method; outline: as §2
Pseudomonas aeruginosa [31] = assay: Antimicrobial activity against Pseudomonas aeruginosa PA14 PA5443 harboring uvrD mutant gene by Etest method; outline: as §2
Pseudomonas aeruginosa [32] = assay: Antimicrobial activity against Pseudomonas aeruginosa PA14 PA3649 harboring mutation in putative membrane-associated zinc metalloprotease by Etest method; outline: as §2
Pseudomonas aeruginosa [33] = assay: Antimicrobial activity against Pseudomonas aeruginosa PA14 PA4109 harboring ampR mutant gene by Etest method; outline: as §2

SMILES | MIC (Pseudomonas aeruginosa [1]) [µg/mL] | MIC (Pseudomonas aeruginosa [3]) [µg/mL] | MIC (Pseudomonas aeruginosa [4]) [µg/mL] | MIC (Pseudomonas aeruginosa [5]) [µg/mL] | MIC (Pseudomonas aeruginosa [6]) [µg/mL] | MIC (Pseudomonas aeruginosa [7]) [µg/mL] | MIC (Pseudomonas aeruginosa [8]) [µg/mL] | MIC (Pseudomonas aeruginosa [9]) [µg/mL] | MIC (Pseudomonas aeruginosa [10]) [µg/mL] | MIC (Pseudomonas aeruginosa [11]) [µg/mL] | MIC (Pseudomonas aeruginosa [13]) [µg/mL] | MIC (Pseudomonas aeruginosa [14]) [µg/mL] | MIC (Pseudomonas aeruginosa [15]) [µg/mL] | MIC (Pseudomonas aeruginosa [16]) [µg/mL] | MIC (Pseudomonas aeruginosa [17]) [µg/mL] | MIC (Pseudomonas aeruginosa [18]) [µg/mL] | MIC (Pseudomonas aeruginosa [19]) [µg/mL] | MIC (Pseudomonas aeruginosa [20]) [µg/mL] | MIC (Pseudomonas aeruginosa [21]) [µg/mL] | MIC (Pseudomonas aeruginosa [22]) [µg/mL] | also measured
C[C@@H](O)[C@H]1C(=O)N2C(C(=O)O)=C(SCCNC=N)C[C@H]12 [IMIPENEM ANHYDROUS] | 0.25 (≈ 0.835 µM) | 2 (≈ 6.68 µM) | 0.38 (≈ 1.27 µM) | 0.38 (≈ 1.27 µM) | 0.38 (≈ 1.27 µM) | 0.25 (≈ 0.835 µM) | 0.5 (≈ 1.67 µM) | 0.75 (≈ 2.51 µM) | 0.19 (≈ 0.635 µM) | 0.25 (≈ 0.835 µM) | 0.5 (≈ 1.67 µM) | 0.5 (≈ 1.67 µM) | 0.5 (≈ 1.67 µM) | 0.38 (≈ 1.27 µM) | 0.25 (≈ 0.835 µM) | 0.38 (≈ 1.27 µM) | 0.38 (≈ 1.27 µM) | 0.5 (≈ 1.67 µM) | 0.5 (≈ 1.67 µM) | 0.38 (≈ 1.27 µM) | MIC (Pseudomonas aeruginosa [2]): 0.38 µg/mL (≈ 1.27 µM); MIC (Pseudomonas aeruginosa [12]): 0.38 µg/mL (≈ 1.27 µM); MIC (Pseudomonas aeruginosa [23]): 0.38 µg/mL (≈ 1.27 µM); MIC (Pseudomonas aeruginosa [24]): 0.5 µg/mL (≈ 1.67 µM); MIC (Pseudomonas aeruginosa [25]): 0.19 µg/mL (≈ 0.635 µM); MIC (Pseudomonas aeruginosa [26]): 0.5 µg/mL (≈ 1.67 µM); MIC (Pseudomonas aeruginosa [27]): 0.38 µg/mL (≈ 1.27 µM); MIC (Pseudomonas aeruginosa [28]): 0.38 µg/mL (≈ 1.27 µM); MIC (Pseudomonas aeruginosa [29]): 0.75 µg/mL (≈ 2.51 µM); MIC (Pseudomonas aeruginosa [30]): 0.5 µg/mL (≈ 1.67 µM); MIC (Pseudomonas aeruginosa [31]): 0.5 µg/mL (≈ 1.67 µM); MIC (Pseudomonas aeruginosa [32]): 0.25 µg/mL (≈ 0.835 µM)
C[C@@H](O)[C@H]1C(=O)N2C(C(=O)O)=C(S[C@@H]3CN[C@H](C(=O)N(C)C)C3)[C@H](C)[C@H]12 [MEROPENEM] | 0.094 (≈ 0.245 µM) | 1 (≈ 2.61 µM) | 0.125 (≈ 0.326 µM) | 0.125 (≈ 0.326 µM) | 0.125 (≈ 0.326 µM) | 0.125 (≈ 0.326 µM) | 0.25 (≈ 0.652 µM) | 0.047 (≈ 0.123 µM) | 0.064 (≈ 0.167 µM) | 0.125 (≈ 0.326 µM) | 0.125 (≈ 0.326 µM) | 0.125 (≈ 0.326 µM) | 0.125 (≈ 0.326 µM) | 0.125 (≈ 0.326 µM) | 0.19 (≈ 0.495 µM) | 0.38 (≈ 0.991 µM) | 0.25 (≈ 0.652 µM) | 0.125 (≈ 0.326 µM) | 0.5 (≈ 1.3 µM) | 0.125 (≈ 0.326 µM) | MIC (Pseudomonas aeruginosa [33]): 0.125 µg/mL (≈ 0.326 µM); MIC (Pseudomonas aeruginosa [23]): 0.125 µg/mL (≈ 0.326 µM); MIC (Pseudomonas aeruginosa [24]): 0.094 µg/mL (≈ 0.245 µM); MIC (Pseudomonas aeruginosa [25]): 0.125 µg/mL (≈ 0.326 µM); MIC (Pseudomonas aeruginosa [26]): 0.125 µg/mL (≈ 0.326 µM); MIC (Pseudomonas aeruginosa [27]): 0.125 µg/mL (≈ 0.326 µM); MIC (Pseudomonas aeruginosa [28]): 0.25 µg/mL (≈ 0.652 µM); MIC (Pseudomonas aeruginosa [29]): 0.125 µg/mL (≈ 0.326 µM); MIC (Pseudomonas aeruginosa [30]): 0.38 µg/mL (≈ 0.991 µM); MIC (Pseudomonas aeruginosa [31]): 0.094 µg/mL (≈ 0.245 µM); MIC (Pseudomonas aeruginosa [32]): 0.125 µg/mL (≈ 0.326 µM)
